Test results as given in ChEMBL document CHEMBL5058577, “EUbOPEN Chemogenomics Library 2 (Multiplex)” (2022).

System: HEK-293T
Experiment: Multiplex assay against HEK293T
Type: toxicity, cell-based
Settings: human
How it was run: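 Values for tubulin, mitochondrial-mass and membrane-permeability phenotypes are per cents of cells with healthy nuclei. These cells were identified by CellPathfinder machine-learning gating of live cells that had been stained at seeding with Hoechst33342, BioTracker Green Microtubule Cytoskeleton Dye, MitoTracker Red and Annexin V Alexa Fluor 680 and imaged on a CQ1 microscope at 37°C and 5% CO2 after compound addition. The gating first set Hoechst high-intensity objects apart from normal cells, then split normal cells into healthy, pyknosed or fragmented nuclei, and pyknosed cells into mitotic or apoptotic.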

[1] = 12 h, 1 µM, compound concentration 1 uM, replicate 1
[2] = 12 h, 1 µM, compound concentration 1 uM, replicate 2
[3] = 12 h, 10 µM, compound concentration 10 uM, replicate 1
[4] = 12 h, 10 µM, compound concentration 10 uM, replicate 2
[5] = 24 h, 1 µM, compound concentration 1 uM, replicate 1
[6] = 24 h, 1 µM, compound concentration 1 uM, replicate 2
[7] = 24 h, 10 µM, compound concentration 10 uM, replicate 1
[8] = 24 h, 10 µM, compound concentration 10 uM, replicate 2
[9] = 48 h, 1 µM, compound concentration 1 uM, replicate 1
[10] = 48 h, 1 µM, compound concentration 1 uM, replicate 2
[11] = 48 h, 10 µM, compound concentration 10 uM, replicate 1
[12] = 48 h, 10 µM, compound concentration 10 uM, replicate 2

CN(C)CCCc1cc(C(=O)Nc2ccc(-c3ccncc3)cc2)ccc1O.Cl.Cl
Population Apoptotic (%) [1]: 27% | Population Fragmented Nuclei (%) [1]: 5% | Population Healthy Nuclei (%) [1]: 79% | Population Hoechst High Intensity Objects (%) [1]: 9% | Population Membrane Permeable-Phenotype (%) [1]: 0% | Population Mitochondria Different-Phenotype (%) [1]: 48% | Population Mitotic Cells (%) [1]: 72% | Population Normal (%) [1]: 90% | Population Pyknosed Nuclei (%) [1]: 14% | Population Tubulin-Different-Phenotype (%) [1]: 37% | Total Cell Count [1]: 358 | Population Apoptotic (%) [2]: 37% | Population Healthy Nuclei (%) [2]: 82% | Population Hoechst High Intensity Objects (%) [2]: 8% | Population Mitochondria Different-Phenotype (%) [2]: 58% | Population Mitotic Cells (%) [2]: 62% | Population Normal (%) [2]: 91% | Population Pyknosed Nuclei (%) [2]: 11% | Population Tubulin-Different-Phenotype (%) [2]: 14% | Total Cell Count [2]: 367 | Population Apoptotic (%) [3]: 31% | Population Fragmented Nuclei (%) [3]: 10% | Population Healthy Nuclei (%) [3]: 81% | Population Hoechst High Intensity Objects (%) [3]: 6% | Population Membrane Permeable-Phenotype (%) [3]: 0% | Population Mitochondria Different-Phenotype (%) [3]: 49% | Population Mitotic Cells (%) [3]: 68% | Population Normal (%) [3]: 93% | Population Pyknosed Nuclei (%) [3]: 7% | Population Tubulin-Different-Phenotype (%) [3]: 33% | Total Cell Count [3]: 460 | Population Apoptotic (%) [4]: 60% | Population Fragmented Nuclei (%) [4]: 11% | Population Healthy Nuclei (%) [4]: 77% | Population Hoechst High Intensity Objects (%) [4]: 9% | Population Membrane Permeable-Phenotype (%) [4]: 2% | Population Mitochondria Different-Phenotype (%) [4]: 63% | Population Mitotic Cells (%) [4]: 39% | Population Normal (%) [4]: 90% | Population Pyknosed Nuclei (%) [4]: 11% | Total Cell Count [4]: 391 | Population Apoptotic (%) [5]: 25% | Population Fragmented Nuclei (%) [5]: 11% | Population Healthy Nuclei (%) [5]: 78% | Population Hoechst High Intensity Objects (%) [5]: 5% | Population Membrane Permeable-Phenotype (%) [5]: 1% | Population Mitochondria Different-Phenotype (%) [5]: 26% | Population Mitotic Cells (%) [5]: 74% | Population Normal (%) [5]: 94% | Population Pyknosed Nuclei (%) [5]: 10% | Population Tubulin-Different-Phenotype (%) [5]: 21% | Total Cell Count [5]: 542 | Population Fragmented Nuclei (%) [6]: 9% | Population Healthy Nuclei (%) [6]: 83% | Population Membrane Permeable-Phenotype (%) [6]: 0% | Population Mitochondria Different-Phenotype (%) [6]: 32% | Population Mitotic Cells (%) [6]: 75% | Population Pyknosed Nuclei (%) [6]: 6% | Population Tubulin-Different-Phenotype (%) [6]: 9% | Total Cell Count [6]: 486 | Population Apoptotic (%) [7]: 32% | Population Fragmented Nuclei (%) [7]: 12% | Population Healthy Nuclei (%) [7]: 77% | Population Hoechst High Intensity Objects (%) [7]: 5% | Population Membrane Permeable-Phenotype (%) [7]: 0% | Population Mitochondria Different-Phenotype (%) [7]: 38% | Population Mitotic Cells (%) [7]: 67% | Population Normal (%) [7]: 94% | Population Pyknosed Nuclei (%) [7]: 9% | Population Tubulin-Different-Phenotype (%) [7]: 23% | Total Cell Count [7]: 588 | Population Apoptotic (%) [8]: 47% | Population Fragmented Nuclei (%) [8]: 15% | Population Healthy Nuclei (%) [8]: 74% | Population Hoechst High Intensity Objects (%) [8]: 15% | Population Mitochondria Different-Phenotype (%) [8]: 48% | Population Mitotic Cells (%) [8]: 52% | Population Normal (%) [8]: 84% | Population Tubulin-Different-Phenotype (%) [8]: 19% | Total Cell Count [8]: 505 | Population Apoptotic (%) [9]: 23% | Population Fragmented Nuclei (%) [9]: 11% | Population Healthy Nuclei (%) [9]: 81% | Population Hoechst High Intensity Objects (%) [9]: 2% | Population Membrane Permeable-Phenotype (%) [9]: 2% | Population Mitochondria Different-Phenotype (%) [9]: 19% | Population Mitotic Cells (%) [9]: 76% | Population Normal (%) [9]: 97% | Population Pyknosed Nuclei (%) [9]: 6% | Population Tubulin-Different-Phenotype (%) [9]: 14% | Total Cell Count [9]: 814 | Population Apoptotic (%) [10]: 21% | Population Fragmented Nuclei (%) [10]: 16% | Population Healthy Nuclei (%) [10]: 75% | Population Hoechst High Intensity Objects (%) [10]: 5% | Population Membrane Permeable-Phenotype (%) [10]: 1% | Population Mitochondria Different-Phenotype (%) [10]: 24% | Population Mitotic Cells (%) [10]: 78% | Population Normal (%) [10]: 94% | Population Pyknosed Nuclei (%) [10]: 8% | Population Tubulin-Different-Phenotype (%) [10]: 13% | Total Cell Count [10]: 596 | Population Apoptotic (%) [11]: 29% | Population Fragmented Nuclei (%) [11]: 17% | Population Healthy Nuclei (%) [11]: 75% | Population Hoechst High Intensity Objects (%) [11]: 5% | Population Membrane Permeable-Phenotype (%) [11]: 1% | Population Mitochondria Different-Phenotype (%) [11]: 21% | Population Mitotic Cells (%) [11]: 70% | Population Normal (%) [11]: 94% | Population Pyknosed Nuclei (%) [11]: 6% | Population Tubulin-Different-Phenotype (%) [11]: 13% | Total Cell Count [11]: 883 | Population Apoptotic (%) [12]: 58% | Population Fragmented Nuclei (%) [12]: 15% | Population Healthy Nuclei (%) [12]: 76% | Population Hoechst High Intensity Objects (%) [12]: 11% | Population Membrane Permeable-Phenotype (%) [12]: 0% | Population Mitochondria Different-Phenotype (%) [12]: 35% | Population Mitotic Cells (%) [12]: 41% | Population Normal (%) [12]: 88% | Population Pyknosed Nuclei (%) [12]: 7% | Population Tubulin-Different-Phenotype (%) [12]: 20% | Total Cell Count [12]: 641
